Experimental data taken from ChEMBL document CHEMBL4052671, “Design, synthesis, and evaluation of DNA topoisomerase II-targeted nucleosides” (Bioorg Med Chem, 2017).
pIC50: −log10 of the molar value. Blank lines part the entries; values can stand above or below the compound they belong to. Activity calls are given as the source filed them. No cut-off for these calls is given here.

Tests used:
[1] = molecular target: T1, DNA topoisomerase 2-alpha (Homo sapiens, UniProt P11388); test: Inhibition of recombinant human DNA topoisomerase-2alpha assessed as decrease in relaxation of supercoiled pBR322 DNA at […] after 30 mins by ethidium bromide staining based agarose gel electrophoresis relative to control
Outline: (§1)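 Topo II relaxation of supercoiled pBR322 (198 ng) with 1 U enzyme, 50 mM Tris-HCl pH 8, 120 mM KCl, 10 mM MgCl2, 0.5 mM ATP, 0.5 mM DTT, drug in <10% DMSO; 37 °C for 30 min; products run on 1% agarose in TAE, ethidium-stained, scanned; supercoiled DNA area quantified.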

[2] = molecular target: T1, DNA topoisomerase 2-alpha; test: Inhibition of recombinant human DNA topoisomerase-2alpha assessed as decrease in relaxation of supercoiled pBR322 DNA after 30 mins by ethidium bromide staining based agarose gel electrophoresis
[3] = molecular target: T1, DNA topoisomerase 2-alpha; test: Inhibition of recombinant human DNA topoisomerase-2alpha assessed as decrease in relaxation of supercoiled pBR322 DNA at 200 uM after 30 mins by ethidium bromide staining based agarose gel electrophoresis relative to control; outline: as §1
[4] = system: HCT-116; test: Growth inhibition of human HCT116 cells incubated for 48 hrs by sulforhodamine B assay; format: functional; conditions: HCT-116, 48 h
[5] = system: MKN-7; test: Growth inhibition of human MKN7 cells incubated for 48 hrs by sulforhodamine B assay; format: functional; conditions: MKN-7, 48 h
[6] = system: NCI-H23; test: Growth inhibition of human NCI-H23 cells incubated for 48 hrs by sulforhodamine B assay; format: functional; conditions: NCI-H23, 48 h
[7] = system: MKN-1; test: Growth inhibition of human MKN1 cells incubated for 48 hrs by sulforhodamine B assay; format: functional; conditions: MKN-1, 48 h
[8] = system: HT-29; test: Growth inhibition of human HT-29 cells incubated for 48 hrs by sulforhodamine B assay; format: functional; conditions: HT-29, 48 h
[9] = system: OVCAR-4; test: Growth inhibition of human OVCAR4 cells incubated for 48 hrs by sulforhodamine B assay; format: functional; conditions: OVCAR-4, 48 h
[10] = system: SF-539; test: Growth inhibition of human SF539 cells incubated for 48 hrs by sulforhodamine B assay; format: functional; conditions: SF-539, 48 h
[11] = system: SK-OV-3; test: Growth inhibition of human SKOV3 cells incubated for 48 hrs by sulforhodamine B assay; format: functional; conditions: SK-OV-3, 48 h
[12] = system: RXF 631; test: Growth inhibition of human RXF631L cells incubated for 48 hrs by sulforhodamine B assay; format: functional; conditions: RXF 631, 48 h
[13] = system: PC-3; test: Growth inhibition of human PC3 cells incubated for 48 hrs by sulforhodamine B assay; format: functional; conditions: PC-3, 48 h
[14] = Growth inhibition of human HBC5 cells incubated for 48 hrs by sulforhodamine B assay; format: functional; conditions: HBC5, 48 h
[15] = system: ACHN; test: Growth inhibition of human ACHN cells incubated for 48 hrs by sulforhodamine B assay; format: functional
[16] = Growth inhibition of human HBC4 cells incubated for 48 hrs by sulforhodamine B assay; format: functional; conditions: HBC4, 48 h
[17] = system: LOX IMVI; test: Growth inhibition of human LOXIMVI cells incubated for 48 hrs by sulforhodamine B assay; format: functional
[18] = Growth inhibition of human BSY1 cells incubated for 48 hrs by sulforhodamine B assay; format: functional; conditions: BSY-1, 48 h
[19] = system: St-4; test: Growth inhibition of human St-4 cells incubated for 48 hrs by sulforhodamine B assay; format: functional; conditions: St-4, 48 h
[20] = system: NCI-H522; test: Growth inhibition of human NCI-H522 cells incubated for 48 hrs by sulforhodamine B assay; format: functional; conditions: NCI-H522, 48 h
[21] = system: OVCAR-8; test: Growth inhibition of human OVCAR8 cells incubated for 48 hrs by sulforhodamine B assay; format: functional; conditions: OVCAR-8, 48 h
[22] = system: HCT-15; test: Growth inhibition of human HCT15 cells incubated for 48 hrs by sulforhodamine B assay; format: functional; conditions: HCT-15, 48 h
[23] = system: MKN-45; test: Growth inhibition of human MKN45 cells incubated for 48 hrs by sulforhodamine B assay; format: functional; conditions: MKN-45, 48 h
[24] = system: SF-295; test: Growth inhibition of human SF295 cells incubated for 48 hrs by sulforhodamine B assay; format: functional; conditions: SF-295, 48 h
[25] = system: U-251; test: Growth inhibition of human U251 cells incubated for 48 hrs by sulforhodamine B assay; format: functional; conditions: U-251, 48 h
[26] = system: DMS-273; test: Growth inhibition of human DMS273 cells incubated for 48 hrs by sulforhodamine B assay; format: functional; conditions: DMS-273, 48 h
[27] = system: HCC 2998; test: Growth inhibition of human HCC2998 cells incubated for 48 hrs by sulforhodamine B assay; format: functional; conditions: HCC 2998, 48 h
[28] = system: MKN-28; test: Growth inhibition of human MKN28 cells incubated for 48 hrs by sulforhodamine B assay; format: functional; conditions: MKN-28, 48 h
[29] = system: NCI-H460; test: Growth inhibition of human NCI-H460 cells incubated for 48 hrs by sulforhodamine B assay; format: functional; conditions: NCI-H460, 48 h
[30] = system: OVCAR-5; test: Growth inhibition of human OVCAR5 cells incubated for 48 hrs by sulforhodamine B assay; format: functional; conditions: OVCAR-5, 48 h
[31] = system: DU-145; test: Growth inhibition of human DU145 cells incubated for 48 hrs by sulforhodamine B assay; format: functional; conditions: DU-145, 48 h
[32] = system: A549; test: Growth inhibition of human A549 cells incubated for 48 hrs by sulforhodamine B assay; format: functional; conditions: A549, 48 h
[33] = system: KM12; test: Growth inhibition of human KM12 cells incubated for 48 hrs by sulforhodamine B assay; format: functional; conditions: KM12, 48 h
[34] = system: MCF7; test: Growth inhibition of human MCF7 cells incubated for 48 hrs by sulforhodamine B assay; format: functional; conditions: MCF7, 48 h
[35] = system: SNB-78; test: Growth inhibition of human SNB78 cells incubated for 48 hrs by sulforhodamine B assay; format: functional; conditions: SNB-78, 48 h
[36] = system: NCI-H226; test: Growth inhibition of human NCI-H226 cells incubated for 48 hrs by sulforhodamine B assay; format: functional; conditions: NCI-H226, 48 h
[37] = Growth inhibition of human […] incubated for 48 hrs by sulforhodamine B assay; format: functional
[38] = system: SNB-75; test: Growth inhibition of human SNB75 cells incubated for 48 hrs by sulforhodamine B assay; format: functional; conditions: SNB-75, 48 h
[39] = system: SF-268; test: Growth inhibition of human SF268 cells incubated for 48 hrs by sulforhodamine B assay; format: functional; conditions: SF-268, 48 h
[40] = system: MKN-74; test: Growth inhibition of human MKN74 cells incubated for 48 hrs by sulforhodamine B assay; format: functional; conditions: MKN-74, 48 h
[41] = system: OVCAR-3; test: Growth inhibition of human OVCAR3 cells incubated for 48 hrs by sulforhodamine B assay; format: functional; conditions: OVCAR-3, 48 h
[42] = system: DMS-114; test: Growth inhibition of human DMS114 cells incubated for 48 hrs by sulforhodamine B assay; format: functional; conditions: DMS-114, 48 h
[43] = molecular target: DNA topoisomerase 1 (Homo sapiens) (UniProt P11387); test: Inhibition of human placenta DNA topoisomerase-1 assessed as decrease in relaxation of supercoiled pUC19 DNA at 200 uM after 30 mins by ethidium bromide staining based agarose gel electrophoresis
[44] = molecular target: T1, DNA topoisomerase 2-alpha; test: Poison activity at recombinant human DNA topoisomerase-2alpha assessed as linear DNA formation using supercoiled pBR322 DNA as substrate at 200 uM after 30 mins by ethidium bromide staining based agarose gel electrophoresis
Outline: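 Cleavage reactions: 200 ng pBR322, 6 U topo II, 30 mM Tris-HCl pH 7.6, 60 mM NaCl, 8 mM MgCl2, 3 mM ATP, 15 mM mercaptoethanol, drug in 10% DMSO; 37 °C, 30 min; SDS/proteinase K 60 min, 37 °C; 1% agarose in TBE with 0.1% SDS and ethidium bromide; linear DNA scored.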

[45] = molecular target: T1, DNA topoisomerase 2-alpha; test: Inhibition of recombinant human DNA topoisomerase-2alpha assessed as decrease in relaxation of supercoiled pBR322 DNA at 100 uM after 30 mins by ethidium bromide staining based agarose gel electrophoresis; outline: as §1

T1 sequence (P11388 whole entry): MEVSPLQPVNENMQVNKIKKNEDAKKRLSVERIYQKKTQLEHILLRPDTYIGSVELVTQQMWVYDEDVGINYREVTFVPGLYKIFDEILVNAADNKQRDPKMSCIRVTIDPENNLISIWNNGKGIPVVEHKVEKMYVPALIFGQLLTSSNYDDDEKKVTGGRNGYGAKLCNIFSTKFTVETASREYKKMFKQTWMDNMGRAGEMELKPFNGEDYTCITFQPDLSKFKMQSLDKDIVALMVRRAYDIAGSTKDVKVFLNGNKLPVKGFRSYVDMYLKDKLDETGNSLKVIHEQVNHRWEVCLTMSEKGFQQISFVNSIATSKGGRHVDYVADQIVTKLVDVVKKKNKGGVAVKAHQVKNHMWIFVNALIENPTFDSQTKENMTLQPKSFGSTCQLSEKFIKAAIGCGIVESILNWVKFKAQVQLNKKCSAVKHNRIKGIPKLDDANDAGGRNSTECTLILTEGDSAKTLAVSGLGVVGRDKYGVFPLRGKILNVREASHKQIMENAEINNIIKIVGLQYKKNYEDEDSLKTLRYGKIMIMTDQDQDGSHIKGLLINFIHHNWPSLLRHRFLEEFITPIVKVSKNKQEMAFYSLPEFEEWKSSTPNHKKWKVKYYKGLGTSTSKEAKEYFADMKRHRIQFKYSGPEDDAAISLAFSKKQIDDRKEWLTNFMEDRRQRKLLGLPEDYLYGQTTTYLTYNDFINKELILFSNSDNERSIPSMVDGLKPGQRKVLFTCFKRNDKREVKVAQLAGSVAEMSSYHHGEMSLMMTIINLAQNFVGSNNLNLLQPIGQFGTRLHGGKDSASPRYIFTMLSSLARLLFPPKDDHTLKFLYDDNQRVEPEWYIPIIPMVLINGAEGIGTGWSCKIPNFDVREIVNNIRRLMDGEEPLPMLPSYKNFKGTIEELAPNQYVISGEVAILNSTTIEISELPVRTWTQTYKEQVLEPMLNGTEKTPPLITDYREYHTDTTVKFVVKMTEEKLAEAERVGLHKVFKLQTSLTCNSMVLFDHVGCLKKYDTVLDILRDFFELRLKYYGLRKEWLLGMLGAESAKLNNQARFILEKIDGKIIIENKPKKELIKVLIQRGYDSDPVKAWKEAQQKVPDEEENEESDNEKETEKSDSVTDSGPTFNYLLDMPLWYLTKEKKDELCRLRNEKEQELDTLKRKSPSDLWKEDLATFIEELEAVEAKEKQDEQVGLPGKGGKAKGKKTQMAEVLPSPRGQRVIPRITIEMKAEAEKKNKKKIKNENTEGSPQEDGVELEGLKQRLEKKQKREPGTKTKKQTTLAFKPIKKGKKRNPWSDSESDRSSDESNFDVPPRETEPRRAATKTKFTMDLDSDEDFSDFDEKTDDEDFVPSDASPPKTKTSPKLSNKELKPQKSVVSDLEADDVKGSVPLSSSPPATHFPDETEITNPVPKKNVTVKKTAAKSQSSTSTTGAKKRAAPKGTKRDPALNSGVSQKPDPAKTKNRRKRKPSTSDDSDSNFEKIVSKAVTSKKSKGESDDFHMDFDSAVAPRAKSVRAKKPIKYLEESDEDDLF
Chain of DNA topoisomerase 1 (Homo sapiens) (P11387 whole entry): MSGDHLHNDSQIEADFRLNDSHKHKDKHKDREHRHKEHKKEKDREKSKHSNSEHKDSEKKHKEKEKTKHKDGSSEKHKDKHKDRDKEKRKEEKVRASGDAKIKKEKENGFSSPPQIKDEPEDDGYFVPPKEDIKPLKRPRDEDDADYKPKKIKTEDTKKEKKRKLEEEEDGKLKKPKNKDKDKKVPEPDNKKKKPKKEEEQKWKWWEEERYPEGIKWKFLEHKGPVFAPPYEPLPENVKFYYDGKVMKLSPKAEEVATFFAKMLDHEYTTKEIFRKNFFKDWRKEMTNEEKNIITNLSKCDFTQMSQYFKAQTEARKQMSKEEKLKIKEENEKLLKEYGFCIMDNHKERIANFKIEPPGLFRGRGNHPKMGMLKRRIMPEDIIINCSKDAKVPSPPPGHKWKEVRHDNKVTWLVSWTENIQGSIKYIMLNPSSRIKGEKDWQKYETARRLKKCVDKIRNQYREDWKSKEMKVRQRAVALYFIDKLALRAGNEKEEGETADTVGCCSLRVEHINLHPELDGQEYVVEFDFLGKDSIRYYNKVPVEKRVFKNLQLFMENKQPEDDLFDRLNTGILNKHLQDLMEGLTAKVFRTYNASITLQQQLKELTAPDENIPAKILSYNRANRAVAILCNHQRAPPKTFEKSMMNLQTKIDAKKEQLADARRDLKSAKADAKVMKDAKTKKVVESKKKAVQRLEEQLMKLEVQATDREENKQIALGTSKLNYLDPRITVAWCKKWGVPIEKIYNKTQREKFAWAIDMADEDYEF

inhibition [1]: 23.7% | pIC50 [2]: < 3.70 | inhibition [3]: inactive
SMILES: COc1ccc(C[C@H]2C[C@H](n3cc(C)c(=O)[nH]c3=O)O[C@@H]2CO)cc1OC

GI50 [4]: 5.75 µM | GI50 [5]: 3.02 µM | GI50 [6]: 11 µM | GI50 [7]: 5.01 µM | pIC50 [2]: 4.73 | GI50 [8]: 6.17 µM | GI50 [9]: 4.9 µM | GI50 [11]: 17 µM | GI50 [13]: 3.63 µM | GI50 [15]: 6.76 µM | GI50 [20]: 5.62 µM | GI50 [21]: 8.32 µM | GI50 [22]: 9.12 µM | GI50 [23]: 8.32 µM | GI50 [25]: 7.41 µM | GI50 [27]: 12.9 µM | GI50 [28]: 4.9 µM | GI50 [29]: 5.62 µM | GI50 [30]: 12.9 µM | GI50 [31]: 12 µM | GI50 [32]: 5.37 µM | GI50 [34]: 4.37 µM | GI50 [36]: 3.39 µM | GI50 [40]: 4.27 µM | GI50 [41]: 11 µM
SMILES: COc1ccc(C2([C@H]3C[C@@H](n4cc(C)c(=O)[nH]c4=O)O[C@@H]3CO[Si](C)(C)C(C)(C)C)SCCCS2)cc1OC
GI50 [10]: 14.1 µM | GI50 [12]: 17 µM | GI50 [14]: 5.75 µM | GI50 [16]: 5.01 µM | GI50 [17]: 8.13 µM | GI50 [18]: 3.31 µM | GI50 [19]: 12 µM | GI50 [24]: 8.32 µM | GI50 [26]: 4.57 µM | GI50 [33]: 11 µM | GI50 [35]: 12.9 µM | GI50 [37]: 11 µM | GI50 [38]: 17 µM | GI50 [39]: 12.9 µM | GI50 [42]: 5.62 µM

pIC50 [2]: 3.75 | inhibition [2]: Dose-dependent effect | inhibition [43]: inactive | inhibition [45]: inactive
SMILES: Cc1cn([C@H]2C[C@H](Cc3ccc(O)c(O)c3)[C@@H](CO)O2)c(=O)[nH]c1=O
Activity [44]: inactive

SMILES: COc1cc([C@@H]2c3cc4c(cc3[C@@H](O[C@@H]3O[C@@H]5CO[C@@H](C)O[C@H]5[C@H](O)[C@H]3O)[C@H]3COC(=O)[C@H]23)OCO4)cc(OC)c1O
Activity [44]: Active

pIC50 [2]: 4.19
SMILES: COc1ccc(C2([C@H]3C[C@H](n4cc(C)c(=O)[nH]c4=O)O[C@@H]3CO)SCCCS2)cc1OC

pIC50 [2]: 4.45
SMILES: Cc1cn([C@H]2C[C@H](Cc3ccc(O)c(O)c3)[C@@H](CO[Si](C)(C)C(C)(C)C)O2)c(=O)[nH]c1=O

pIC50 [2]: 4.25
SMILES: COc1ccc(C2([C@H]3CC(=O)O[C@@H]3CO[Si](C)(C)C(C)(C)C)SCCCS2)cc1OC
